In ChEMBL document CHEMBL2034851, “Synthesis and antiviral evaluation of C5-substituted-(1,3-diyne)-2'-deoxyuridines” (Eur J Med Chem, 2012):

Tests used:
[1] = Cytotoxicity against human HEL cells assessed as change in cell morphology by microscopic analysis; assay type: cell-based
Procedure, shortened: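 MCC is the compound concentration producing a microscopically visible change in cell morphology, scored on the cell cultures used for the antiviral tests.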

[2] = system: Human alphaherpesvirus 3; test: Antiviral activity against thymidine kinase-deficient Varicella-zoster virus 07/1 infected in HEL cells assessed as reduction in virus-induced cytopathicity; assay type: functional, organism-based; conditions: Human alphaherpesvirus 3, 07/1, HEL
Procedure, shortened: (§1)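 Confluent HEL cell monolayers in 96-well plates were inoculated with 100 CCID50 or 20 PFU of virus and left 1–2 h for adsorption. Residual virus was removed and cells were incubated with serial compound dilutions. Read-out was taken once cytopathicity was complete in untreated infected controls. EC50 is the concentration giving 50% reduction of virus-induced cytopathicity or plaque formation.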

[3] = system: Human alphaherpesvirus 3; test: Antiviral activity against thymidine kinase-positive Varicella-zoster virus OKA infected in HEL cells assessed as reduction in virus-induced cytopathicity; assay type: functional, cell-based; conditions: Human alphaherpesvirus 3, strain Oka vaccine
Procedure, shortened: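 Confluent HEL cell monolayers in 96-well plates were inoculated with 100 CCID50 or 20 PFU of virus and left 1–2 h for adsorption. Residual virus was removed and cells were incubated with serial compound dilutions. Read-out was taken once cytopathicity was complete in untreated infected controls.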

[4] = system: Human betaherpesvirus 5; test: Antiviral activity against Human cytomegalovirus Davis infected in HEL cells assessed as reduction in virus-induced cytopathicity; assay type: functional, organism-based; conditions: Human betaherpesvirus 5, Davis
Procedure, shortened: (§2)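 Confluent HEL cell monolayers in microtiter plates were inoculated with 100 CCID50 of virus or 20 PFU. After 1–2 h adsorption, residual virus was removed. Cultures were then incubated with graded compound concentrations. Cytopathicity was read once it was complete in untreated infected controls. EC50 is the concentration giving 50% reduction of virus-induced cytopathicity or plaque formation.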

[5] = system: Human alphaherpesvirus 3; test: Antiviral activity against thymidine kinase-positive Varicella-zoster virus YS infected in HEL cells assessed as reduction in virus-induced cytopathicity; assay type: functional, organism-based; conditions: Human alphaherpesvirus 3, YS; procedure, shortened: as §1
[6] = Cytostatic against human HEL cells assessed as reduction in cell growth after 3 days by coulter counter; assay type: cell-based
Procedure, shortened: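 HEL cells were seeded at 5 × 10³ cells/well and grown for 24 h. Medium with varying compound concentrations was then added and plates were incubated 3 days at 37 °C. Cells were counted with a Coulter counter. CC50 is the concentration reducing cell proliferation by 50% versus untreated controls.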

[7] = Lipophilicity, log P of the compound; assay type: physicochemical; conditions: octanol/water
[8] = system: Human betaherpesvirus 5; test: Antiviral activity against Human cytomegalovirus AD169 infected in HEL cells assessed as reduction in virus-induced cytopathicity; assay type: functional, organism-based; conditions: Human betaherpesvirus 5, AD169, HEL; procedure, shortened: as §2
[9] = system: Human alphaherpesvirus 1; test: Antiviral activity against thymidine kinase-deficient Herpes simplex virus 1 infected in HEL cells assessed as reduction in viral plaque formation; assay type: functional, organism-based; conditions: Human alphaherpesvirus 1, HEL; procedure, shortened: as §2
[10] = system: Vaccinia virus; test: Antiviral activity against Vaccinia virus infected in HEL cells assessed as reduction in viral plaque formation; assay type: functional, organism-based; conditions: Orthopoxvirus vaccinia; procedure, shortened: as §1
[11] = system: Human alphaherpesvirus 2; test: Antiviral activity against Herpes simplex virus 2 G infected in HEL cells assessed as reduction in viral plaque formation; assay type: functional, organism-based; conditions: Human alphaherpesvirus 2, strain G; procedure, shortened: as §2
[12] = system: Human alphaherpesvirus 1; test: Antiviral activity against Herpes simplex virus 1 KOS infected in HEL cells assessed as reduction in viral plaque formation; assay type: functional, organism-based; conditions: Human alphaherpesvirus 1, KOS; procedure, shortened: as §2

SMILES | MCC [1] | EC50 [2] | EC50 [3] | EC50 [4] | EC50 [5] | CC50 at 72 h [6] | logP [7] | EC50 [8] | EC50 [9] | EC50 [10] | EC50 [11] | EC50 [12]
O=c1[nH]c(=O)n([C@H]2C[C@H](O)[C@@H](CO)O2)cc1C#CC#CCO | > 100 µM | > 100 µM | 2.1 µM | > 100 µM | 6.24 µM | > 100 µM | -1.45 | > 100 µM | – | – | – | –
Nc1cccc(C#CC#Cc2cn([C@H]3C[C@H](O)[C@@H](CO)O3)c(=O)[nH]c2=O)c1 | > 100 µM | > 100 µM | > 100 µM | > 100 µM | – | > 100 µM | 0.13 | > 100 µM | – | – | – | –
O=c1[nH]c(=O)n([C@H]2C[C@H](O)[C@@H](CO)O2)cc1C#CC#Cc1ccc([N+](=O)[O-])cc1 | 100 µM | > 20 µM | > 20 µM | > 20 µM | – | 89 µM | 0.9 | > 20 µM | – | – | – | –
O=c1[nH]c(=O)n([C@H]2C[C@H](O)[C@@H](CO)O2)cc1/C=C/Br [BRIVUDINE] | > 150 µM | 74 µM | 0.0087 µM | – | 0.0075 µM | > 100 µM | – | – | – | – | – | –
COc1cc(C#CC#Cc2cn([C@H]3C[C@H](O)[C@@H](CO)O3)c(=O)[nH]c2=O)cc(OC)c1 | > 100 µM | > 100 µM | 39 µM | > 100 µM | 38.1 µM | > 100 µM | – | > 100 µM | – | – | – | –
Nc1nc2c(ncn2COC(CO)CO)c(=O)[nH]1 [GANCICLOVIR] | > 350 µM | – | – | 7.1 µM | – | 130 µM | – | 7.5 µM | – | – | – | –
O=c1[nH]c(=O)n([C@H]2C[C@H](O)[C@@H](CO)O2)cc1C#CC#CCC1CCCC1 | > 100 µM | > 100 µM | 42 µM | > 100 µM | 33.7 µM | 89 µM | 1.43 | > 100 µM | – | – | – | –
Cc1cc(C#CC#Cc2cn([C@H]3C[C@H](O)[C@@H](CO)O3)c(=O)[nH]c2=O)ccc1F | 100 µM | > 20 µM | 14 µM | > 20 µM | 9.13 µM | 45 µM | – | > 20 µM | – | – | – | –
O=c1[nH]c(=O)n([C@H]2C[C@H](O)[C@@H](CO)O2)cc1C#CC#Cc1ccc(OC(F)(F)F)cc1 | 100 µM | > 4 µM | 0.9 µM | > 20 µM | 1.08 µM | 55 µM | 2.39 | > 20 µM | 14.5 µM | 20 µM | 10 µM | 14.5 µM
Nc1ccn(C[C@@H](CO)OCP(=O)(O)O)c(=O)n1 [CIDOFOVIR] | > 350 µM | – | – | 1.1 µM | – | 64 µM | – | – | – | – | – | –
CC(O)CC#CC#Cc1cn([C@H]2C[C@H](O)[C@@H](CO)O2)c(=O)[nH]c1=O (stereo partly drawn) | > 100 µM | > 100 µM | 20 µM | > 100 µM | 12.7 µM | 9.5 µM | – | > 100 µM | – | – | – | –
O=c1[nH]c(=O)n([C@H]2C[C@H](O)[C@@H](CO)O2)cc1C#CC#CC1CC1 | > 100 µM | > 100 µM | > 100 µM | > 100 µM | – | > 100 µM | – | > 100 µM | – | – | – | –
O=c1[nH]c(=O)n([C@H]2C[C@H](O)[C@@H](CO)O2)cc1C#CC#Cc1ccccn1 | > 20 µM | 20 µM | 5.1 µM | > 4 µM | 2.06 µM | 1.5 µM | – | 49 µM | – | – | – | –
CCCCCCc1ccc(C#CC#Cc2cn([C@H]3C[C@H](O)[C@@H](CO)O3)c(=O)[nH]c2=O)cc1 | 100 µM | 9.5 µM | 8.8 µM | > 20 µM | 6.44 µM | 35 µM | 3.7 | > 20 µM | – | – | – | –
Nc1nc2c(ncn2COCCO)c(=O)[nH]1 [ACYCLOVIR] | > 300 µM | 92 µM | – | – | 2.18 µM | 470 µM | – | – | – | – | – | –
Nc1ccc(C#CC#Cc2cn([C@H]3C[C@H](O)[C@@H](CO)O3)c(=O)[nH]c2=O)cc1 | > 100 µM | > 100 µM | > 100 µM | > 100 µM | – | > 100 µM | 0.13 | > 100 µM | – | – | – | –
O=c1[nH]c(=O)n([C@H]2C[C@H](O)[C@@H](CO)O2)cc1C#CC#Cc1ccccc1 | 100 µM | > 20 µM | > 20 µM | > 20 µM | > 20 µM | 100 µM | 0.96 | > 20 µM | – | – | – | –
CCCc1ccc(C#CC#Cc2cn([C@H]3C[C@H](O)[C@@H](CO)O3)c(=O)[nH]c2=O)cc1 | 100 µM | 14 µM | 3.7 µM | > 20 µM | 2.77 µM | 52 µM | 2.36 | > 20 µM | – | – | – | –
